Reference: ChEMBL document CHEMBL1135826, “Antimicrobial peptides: synthesis and antibacterial activity of linear and cyclic drosocin and apidaecin 1b analogues” (2002)
≈ marks a conversion by molar mass, not a printed value. Where a SMILES comes first, the peptide text is derived from it. The star is where a group is joined. X2 = CC(=O)N[C@@H]1[C@@H](O)[C@H](O)[C@@H](CO)O[C@@H]1*

Columns and labels:
Escherichia coli [1] = assay: Minimum inhibitory concentration (lowest peptide concentration) required to prevent visible bacterial growth after 18 hr of incubation at 37 C in Mueller-Hinton broth against Escherichia coli ML-35; type: functional
In short: (§1)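 Broth microdilution susceptibility test per NCCLS guidelines, in Mueller–Hinton broth with about 1.5–2.0 × 10^5 CFU/mL inoculum. Plates were incubated 18 h at 37 °C. MIC was taken as the lowest peptide concentration with no visible growth. Strains were ATCC strains or clinical isolates; E. coli O18:K1:H7 Bort is an encapsulated isolate from neonatal spinal fluid, and the S. aureus isolate is MRSA.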

Escherichia coli [2] = assay: Minimum inhibitory concentration (lowest peptide concentration) required to prevent visible bacterial growth after 18 hr of incubation at 37 C in Mueller-Hinton broth against Escherichia coli D22; type: functional; in short: as §1
Pseudomonas aeruginosa = assay: Minimum inhibitory concentration (lowest peptide concentration) required to prevent visible bacterial growth after 18 hr of incubation at 37 C in Mueller-Hinton broth against Pseudomonas aeruginosa ATCC 27853; type: functional; settings: ATCC 27853, 18 h; in short: as §1
Salmonella enteritidis [3] = assay: Minimum inhibitory concentration (lowest peptide concentration) required to prevent visible bacterial growth after 18 h of incubation at 37 C in Mueller-Hinton broth against […]; type: functional, Salmonella enterica subsp. enterica serovar Enteritidis; settings: Salmonella enterica; in short: as §1
[4] = system: Staphylococcus epidermidis; assay: Minimum inhibitory concentration (lowest peptide concentration) required to prevent visible bacterial growth after 18 hr of incubation at 37 C in Mueller-Hinton broth against Staphylococcus epidermidis 4; type: functional; in short: as §1
Klebsiella pneumoniae [5] = assay: Minimum inhibitory concentration (lowest peptide concentration) required to prevent visible bacterial growth after 18 hr of incubation at 37 C in Mueller-Hinton broth against Klebsiella pneumoniae 22; type: functional; in short: as §1
Salmonella typhimurium = assay: Minimum inhibitory concentration (lowest peptide concentration) required to prevent visible bacterial growth after 18 hr of incubation at 37 C in Mueller-Hinton broth against Salmonella Typhimurium ATCC 14028; type: functional, Salmonella enterica subsp. enterica serovar Typhimurium; settings: Salmonella enterica; in short: as §1
Staphylococcus aureus = assay: Minimum inhibitory concentration (lowest peptide concentration) required to prevent visible bacterial growth after 18 hr of incubation at 37 C in Mueller-Hinton broth against Staphylococcus aureus G; type: functional; in short: as §1
Acinetobacter baumannii = assay: Minimum inhibitory concentration (lowest peptide concentration) required to prevent visible bacterial growth after 18 hr of incubation at 37 C in Mueller-Hinton broth against Acinetobacter baumannii 118A; type: functional; in short: as §1
Salmonella enteritidis [6] = assay: Minimum inhibitory concentration (lowest peptide concentration) required to prevent visible bacterial growth after 18 hr of incubation at 37 C in Mueller-Hinton broth against Salmonella enteritidis D5; settings: Salmonella enterica
Escherichia coli [7] = assay: Minimum inhibitory concentration (lowest peptide concentration) required to prevent visible bacterial growth after 18 hr of incubation at 37 C in Mueller-Hinton broth against Escherichia coli O18:K1:H7; type: functional; in short: as §1
Escherichia coli [8] = assay: Minimum inhibitory concentration (lowest peptide concentration) required to prevent visible bacterial growth after 18 hr of incubation at 37 C in Mueller-Hinton broth against Escherichia coli D21; type: functional; in short: as §1
Escherichia coli [9] = assay: Minimum inhibitory concentration (lowest peptide concentration) required to prevent visible bacterial growth after 18 hr of incubation at 37 C in Mueller-Hinton broth against Escherichia coli ATCC 25922; type: functional; settings: ATCC 25922, 18 h; in short: as §1
Klebsiella pneumoniae [10] = assay: Minimum inhibitory concentration (lowest peptide concentration) required to prevent visible bacterial growth after 18 hr of incubation at 37 C in Mueller-Hinton broth against Klebsiella pneumoniae 79; type: functional; in short: as §1

Row | Molecule | MIC (Escherichia coli [1]) [µM] | MIC (Escherichia coli [2]) [µM] | MIC (Pseudomonas aeruginosa) [µM] | MIC (Salmonella enteritidis [3]) [µM] | MIC [4] [µM] | MIC (Klebsiella pneumoniae [5]) [µM] | MIC (Salmonella typhimurium) [µM] | MIC (Staphylococcus aureus) [µM] | MIC (Acinetobacter baumannii) [µM] | MIC (Salmonella enteritidis [6]) [µM] | MIC (Escherichia coli [7]) [µM] | MIC (Escherichia coli [8]) [µM] | MIC (Escherichia coli [9]) [µM] | MIC (Klebsiella pneumoniae [10]) [µM]
1 | H-GKPRPYSPRPASHPRPIRV-OH | 16 | > 64 | > 128 | 16 | > 64 | > 128 | 32 | > 64 | > 128 | 8 | 16 | > 128 | 64 | > 128
2 | CC[C@H](C)[C@@H]1NC(=O)[C@@H]2CCCN2C(=O)[C@H](CCCNC(=N)N)NC(=O)[C@@H]2CCCN2C(=O)[C@H](Cc2cnc[nH]2)NC(=O)[C@H](CO)NC(=O)[C@H]([C@@H](C)O)NC(=O)[C@@H]2CCCN2C(=O)[C@H](CCCNC(=N)N)NC(=O)[C@@H]2CCCN2C(=O)[C@H](CO)NC(=O)[C@H](Cc2ccc(O)cc2)NC(=O)[C@@H]2CCCN2C(=O)[C@H](CCCNC(=N)N)NC(=O)[C@@H]2CCCN2C(=O)[C@H](CCCCN)NC(=O)CNC(=O)[C@H](C(C)C)NC(=O)[C@H](CCCNC(=N)N)NC(=O)[C@H]([C@@H](C)CC)NC(=O)[C@@H]2CCCN2C(=O)[C@H](CCCNC(=N)N)NC(=O)[C@@H]2CCCN2C(=O)[C@H](Cc2cnc[nH]2)NC(=O)[C@H](CO)NC(=O)[C@H]([C@@H](C)O)NC(=O)[C@@H]2CCCN2C(=O)[C@H](CCCNC(=N)N)NC(=O)[C@@H]2CCCN2C(=O)[C@H](CO)NC(=O)[C@H](Cc2ccc(O)cc2)NC(=O)[C@@H]2CCCN2C(=O)[C@H](CCCNC(=N)N)NC(=O)[C@@H]2CCCN2C(=O)[C@H](CCCCN)NC(=O)CNC(=O)[C@H](C(C)C)NC(=O)[C@H](CCCNC(=N)N)NC1=O (HELM PEPTIDE1{G.K.P.R.P.Y.S.P.R.P.T.S.H.P.R.P.I.R.V.G.K.P.R.P.Y.S.P.R.P.T.S.H.P.R.P.I.R.V}$PEPTIDE1,PEPTIDE1,1:R1-38:R2$$$V2.0) | > 64 | > 64 | > 64 | > 64 | > 64 | > 64 | > 64 | > 64 | > 64 | > 64 | > 64 | > 64 | > 64 | > 64
3 | H-GKPRPYSPRPSHPRPIRV-OH | 32 | > 64 | > 128 | > 64 | > 64 | > 128 | > 64 | > 64 | > 64 | 32 | 64 | > 64 | 64 | > 128

Further lines, results first:

Row | MIC (Escherichia coli [1]) [µM] | MIC (Escherichia coli [2]) [µM] | MIC (Pseudomonas aeruginosa) [µM] | MIC (Salmonella enteritidis [3]) [µM] | MIC [4] [µM] | MIC (Klebsiella pneumoniae [5]) [µM] | MIC (Salmonella typhimurium) [µM] | MIC (Staphylococcus aureus) [µM] | MIC (Acinetobacter baumannii) [µM] | MIC (Salmonella enteritidis [6]) [µM] | MIC (Escherichia coli [7]) [µM] | MIC (Escherichia coli [8]) [µM] | MIC (Escherichia coli [9]) [µM] | MIC (Klebsiella pneumoniae [10]) [µM] | Molecule
4 | > 128 | > 64 | > 128 | > 128 | > 64 | > 128 | > 128 | > 64 | > 128 | > 128 | > 128 | > 64 | > 128 | > 128 | H-GNNRPVYIPQPRPTPHPRL-OH
5 | 32 (≈ 77.2 µg/mL) | 32 (≈ 77.2 µg/mL) | > 128 | > 64 | > 64 | > 128 | 64 (≈ 154 µg/mL) | > 64 | > 128 | 64 (≈ 154 µg/mL) | 64 (≈ 154 µg/mL) | > 64 | 32 (≈ 77.2 µg/mL) | > 128 | CC[C@H](C)[C@H](NC(=O)[C@H](Cc1ccc(O)cc1)NC(=O)[C@@H](NC(=O)[C@@H]1CCCN1C(=O)[C@H](CCCN=C(N)N)NC(=O)[C@H](CC(N)=O)NC(=O)[C@H](CC(N)=O)NC(=O)CN)C(C)C)C(=O)N1CCC[C@H]1C(=O)N[C@@H](CCC(N)=O)C(=O)N1CCC[C@H]1C(=O)N[C@@H](CCCN=C(N)N)C(=O)N1CCC[C@H]1C(=O)N[C@H](C(=O)N1CCC[C@H]1C(=O)N[C@@H](Cc1c[nH]cn1)C(=O)N1CCC[C@H]1C(=O)N[C@@H](CCCN=C(N)N)C(=O)N[C@@H](CC(C)C)C(=O)O)[C@@H](C)O[C@H]1O[C@H](CO)[C@@H](O)[C@H](O)[C@H]1NC(C)=O (H-GNNRPVYIPQPRPT(X2)PHPRL-OH)
